Reference: the M2OR odorant receptor database

Legend:
Conditions in all cases: stereoisomer not certain
[1] = biological target: T1, UniProt L7N210
T1 sequence (whole entry): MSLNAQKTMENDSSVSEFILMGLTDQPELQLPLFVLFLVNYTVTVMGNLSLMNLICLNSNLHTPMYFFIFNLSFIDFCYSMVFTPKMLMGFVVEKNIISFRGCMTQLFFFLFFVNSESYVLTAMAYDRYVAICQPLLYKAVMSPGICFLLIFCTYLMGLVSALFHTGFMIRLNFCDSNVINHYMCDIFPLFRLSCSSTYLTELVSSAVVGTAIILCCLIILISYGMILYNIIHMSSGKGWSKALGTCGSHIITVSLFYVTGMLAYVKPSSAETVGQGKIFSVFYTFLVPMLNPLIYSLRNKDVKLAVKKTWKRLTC
Method in brief: (§1)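 Transient luciferase assays in mammalian cell lines were common, though methods varied by source. The values come from published papers and their supplementary material, with extra details from the original authors when needed. Responsive refers to a measured signal the original authors judged statistically different from baseline, and non-responsive (inactive) to the remainder.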

[2] = biological target: T2, UniProt Q3KPB0
T2 sequence (whole entry): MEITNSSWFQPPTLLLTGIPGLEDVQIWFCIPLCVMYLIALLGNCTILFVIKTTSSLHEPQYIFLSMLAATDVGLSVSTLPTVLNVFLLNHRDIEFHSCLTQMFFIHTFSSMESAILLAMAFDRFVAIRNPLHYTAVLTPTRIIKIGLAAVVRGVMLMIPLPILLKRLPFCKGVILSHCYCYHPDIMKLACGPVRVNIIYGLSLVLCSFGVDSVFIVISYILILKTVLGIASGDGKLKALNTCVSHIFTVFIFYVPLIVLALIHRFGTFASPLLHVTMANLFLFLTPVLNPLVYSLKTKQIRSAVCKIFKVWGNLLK
Method in brief: as §1

[3] = biological target: T3, UniProt Q3U0P3
T3 sequence (whole entry): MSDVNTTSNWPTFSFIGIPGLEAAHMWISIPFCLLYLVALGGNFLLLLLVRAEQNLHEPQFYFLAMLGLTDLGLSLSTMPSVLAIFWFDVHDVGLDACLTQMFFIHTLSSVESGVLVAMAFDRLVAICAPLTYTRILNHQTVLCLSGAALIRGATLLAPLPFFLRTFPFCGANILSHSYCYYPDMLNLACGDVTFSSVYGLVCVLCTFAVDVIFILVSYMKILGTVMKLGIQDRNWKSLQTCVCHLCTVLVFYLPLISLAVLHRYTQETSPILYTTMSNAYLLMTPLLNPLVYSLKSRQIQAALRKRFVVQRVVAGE
Method in brief: as §1

[4] = biological target: T4, UniProt Q7TQU8
T4 sequence (whole entry): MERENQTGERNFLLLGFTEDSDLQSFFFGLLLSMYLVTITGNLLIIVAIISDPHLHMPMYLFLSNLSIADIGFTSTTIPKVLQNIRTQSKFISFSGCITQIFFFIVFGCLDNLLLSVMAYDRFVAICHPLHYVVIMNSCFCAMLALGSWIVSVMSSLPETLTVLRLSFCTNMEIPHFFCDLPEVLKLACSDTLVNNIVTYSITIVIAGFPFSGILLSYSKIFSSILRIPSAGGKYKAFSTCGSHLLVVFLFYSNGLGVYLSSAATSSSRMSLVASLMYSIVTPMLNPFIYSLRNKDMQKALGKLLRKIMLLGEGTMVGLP
Method in brief: as §1

[5] = biological target: T5, UniProt Q7TR79
T5 sequence (whole entry): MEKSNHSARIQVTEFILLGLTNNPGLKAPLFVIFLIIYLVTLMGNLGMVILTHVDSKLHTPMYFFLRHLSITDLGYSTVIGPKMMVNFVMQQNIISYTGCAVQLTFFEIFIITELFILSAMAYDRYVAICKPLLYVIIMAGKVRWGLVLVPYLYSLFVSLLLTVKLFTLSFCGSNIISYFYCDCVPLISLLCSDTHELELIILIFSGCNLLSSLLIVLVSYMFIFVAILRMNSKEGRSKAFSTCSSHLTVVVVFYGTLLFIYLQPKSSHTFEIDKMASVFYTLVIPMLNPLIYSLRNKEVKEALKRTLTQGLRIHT
Method in brief: as §1

[6] = biological target: T6, UniProt Q7TRX0
T6 sequence (whole entry): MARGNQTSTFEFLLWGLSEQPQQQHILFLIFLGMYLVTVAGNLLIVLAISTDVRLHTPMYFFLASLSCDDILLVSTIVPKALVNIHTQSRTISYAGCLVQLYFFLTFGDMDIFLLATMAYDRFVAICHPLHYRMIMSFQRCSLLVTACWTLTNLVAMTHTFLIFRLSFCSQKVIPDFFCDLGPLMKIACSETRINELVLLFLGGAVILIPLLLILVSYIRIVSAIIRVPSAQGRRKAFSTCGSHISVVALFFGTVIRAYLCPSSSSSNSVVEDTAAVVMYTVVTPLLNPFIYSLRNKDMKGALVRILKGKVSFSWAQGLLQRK
Method in brief: as §1

[7] = biological target: T7, UniProt Q8VF43
T7 sequence (whole entry): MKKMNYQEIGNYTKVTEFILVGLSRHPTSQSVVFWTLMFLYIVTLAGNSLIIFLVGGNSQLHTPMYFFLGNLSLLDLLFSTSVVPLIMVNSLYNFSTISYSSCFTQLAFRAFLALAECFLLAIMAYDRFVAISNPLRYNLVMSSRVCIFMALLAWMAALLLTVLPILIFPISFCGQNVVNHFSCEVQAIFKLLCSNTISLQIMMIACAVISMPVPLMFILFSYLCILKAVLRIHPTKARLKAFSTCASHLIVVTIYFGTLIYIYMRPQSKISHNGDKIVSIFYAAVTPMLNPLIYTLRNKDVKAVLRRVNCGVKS
Method in brief: as §1
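Also: active if original authors judged signal statistically different from baseline.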

SMILES | odorant receptor agonist call [1] | odorant receptor agonist call [2] | odorant receptor agonist call [3] | odorant receptor agonist call [4] | odorant receptor agonist call [5] | odorant receptor agonist call [6] | odorant receptor agonist call [7]
Oc1ccccc1Br | inactive | inactive | inactive | inactive | inactive | inactive | inactive
CSSC | inactive | inactive | inactive | inactive | inactive | inactive | inactive
CC(C=O)Cc1ccc2c(c1)OCO2 (stereo not drawn) | active | inactive | inactive | inactive | inactive | inactive | inactive
OCc1ccc2c(c1)OCO2 | inactive | inactive | inactive | inactive | inactive | inactive | inactive
